Data as given in ChEMBL document CHEMBL1127523, “Design and synthesis of side-chain conformationally restricted phenylalanines and their use for structure-activity studies on tachykinin NK-1 receptor” (J Med Chem, 1994).
Starred links: 1 amine or outer side, 2 acyl side, 3 side chain; linkers in the order of their positions; H or OH if unused. Non-standard residues stand in square brackets, D forms with d. Residues, ends and D or L forms follow the SMILES beside them. Gly(9-fluorenyl) = N[C@H](C(=O)O)C1c2ccccc2-c2ccccc21; X1 = O=C([C@@H](N[*:1])C1CCc2ccccc21)[*:2]; Dip = N[C@H](C(=O)O)C(c1ccccc1)c1ccccc1

How the values were obtained:
Cavia porcellus [1] = species on record: Cavia porcellus; assay: Effective concentration required for its inhibition of nonspecific binding to guinea pig ileal membranes; type: functional
Cavia porcellus [2] = species on record: Cavia porcellus; assay: Concentration required to inhibit nonspecific binding of [125I]BH-SP to guinea pig ileal membranes; type: functional
Neuromedin-K receptor = target: T1, Neuromedin-K receptor (Rattus norvegicus, UniProt P16177); assay: Concentration required to inhibit the specific binding of [125I]BH-ELE to Neurokinin-3 (NK-3) receptor in rat brain synaptosomes; type: subcellular
T1 sequence (P16177 whole entry): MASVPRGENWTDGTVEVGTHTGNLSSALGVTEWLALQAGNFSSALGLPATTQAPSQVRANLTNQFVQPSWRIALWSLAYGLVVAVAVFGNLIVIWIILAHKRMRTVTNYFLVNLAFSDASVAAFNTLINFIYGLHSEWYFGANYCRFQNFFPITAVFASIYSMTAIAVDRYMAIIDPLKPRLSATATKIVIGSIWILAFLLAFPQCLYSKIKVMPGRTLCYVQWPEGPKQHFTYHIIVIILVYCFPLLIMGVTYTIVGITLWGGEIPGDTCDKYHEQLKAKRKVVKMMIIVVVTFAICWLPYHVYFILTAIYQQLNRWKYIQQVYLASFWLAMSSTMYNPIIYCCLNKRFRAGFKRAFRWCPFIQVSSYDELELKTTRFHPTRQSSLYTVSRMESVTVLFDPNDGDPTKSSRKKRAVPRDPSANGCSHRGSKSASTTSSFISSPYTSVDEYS
Procedure, shortened: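 Rat brain synaptosomes in Krebs-Ringer phosphate buffer with BSA, bacitracin and glucose. Incubated 15 min at 20 °C with 40 pM [125I]BHELE and increasing peptide concentrations, gamma counted. Triplicates, two to eight independent experiments; nonspecific binding defined with eledoisin 10⁻⁶ M. IC50 estimated from Hill plots of titration curves.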

Substance-P receptor = Substance-P receptor (Rattus norvegicus, UniProt P14600); assay: Concentration required to inhibit the specific binding of [125I]BH-SP to Neurokinin-1 (NK-1) receptor in rat brain synaptosomes; type: subcellular
Substance-K receptor = target: T2, Substance-K receptor (Rattus norvegicus, UniProt P16610); assay: Concentration required to inhibit the specific binding of [3H]NKA to Neurokinin-2 (NK-2) receptor in rat duodenum membranes
T2 sequence (P16610 whole entry): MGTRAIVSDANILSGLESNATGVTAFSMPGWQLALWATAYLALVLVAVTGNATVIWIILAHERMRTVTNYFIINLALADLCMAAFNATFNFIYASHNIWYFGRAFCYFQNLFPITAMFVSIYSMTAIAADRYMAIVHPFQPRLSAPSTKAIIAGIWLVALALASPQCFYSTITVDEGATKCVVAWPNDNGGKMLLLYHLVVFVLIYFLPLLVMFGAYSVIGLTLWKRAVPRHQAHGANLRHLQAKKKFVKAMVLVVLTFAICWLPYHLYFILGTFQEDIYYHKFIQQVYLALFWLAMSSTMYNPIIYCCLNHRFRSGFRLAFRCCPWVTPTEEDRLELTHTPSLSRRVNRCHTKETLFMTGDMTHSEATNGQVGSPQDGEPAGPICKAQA

Cavia porcellus [3] = species on record: Cavia porcellus; assay: pKB value of compound was determined in presence of antagonist RP-67580 at conc. of 10e-7 M; type: functional

Substance-P receptor, sequence (P14600 whole entry): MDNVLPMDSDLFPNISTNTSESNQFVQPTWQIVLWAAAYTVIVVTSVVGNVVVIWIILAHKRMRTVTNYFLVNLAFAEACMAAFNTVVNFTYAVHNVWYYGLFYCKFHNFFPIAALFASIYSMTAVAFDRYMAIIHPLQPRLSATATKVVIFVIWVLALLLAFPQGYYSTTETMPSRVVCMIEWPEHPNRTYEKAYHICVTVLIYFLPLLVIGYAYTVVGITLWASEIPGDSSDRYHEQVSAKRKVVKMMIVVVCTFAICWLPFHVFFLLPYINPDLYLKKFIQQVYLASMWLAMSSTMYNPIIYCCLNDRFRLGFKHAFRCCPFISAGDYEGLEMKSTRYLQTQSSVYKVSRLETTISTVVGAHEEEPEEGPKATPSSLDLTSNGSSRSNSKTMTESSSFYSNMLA

SMILES | EC50 (Cavia porcellus [1]) | IC50 (Cavia porcellus [2]) | IC50 (Neuromedin-K receptor) | IC50 (Substance-P receptor) | IC50 (Substance-K receptor) | pKb (Cavia porcellus [3])
CSCC[C@H](NC(=O)[C@H](CC(C)C)NC(=O)CNC(=O)[C@H](Cc1ccccc1)NC(=O)[C@@H](NC(=O)[C@H](CCC(N)=O)NC(=O)[C@H](CCC(N)=O)NC(=O)[C@@H]1CCCN1C(=O)[C@H](CCCCN)NC(=O)[C@@H]1CCCN1C(=O)[C@@H](N)CCCN=C(N)N)[C@@H]1CCc2ccccc21)C(N)=O [listing 1 of 2 here] | 6.9 nM | 23 nM | 2100 nM | 54 nM | 530 nM | 
CSCC[C@H](NC(=O)[C@H](CC(C)C)NC(=O)CNC(=O)[C@H](Cc1ccccc1)NC(=O)[C@@H](NC(=O)[C@H](CCC(N)=O)NC(=O)[C@H](CCC(N)=O)NC(=O)[C@@H]1CCCN1C(=O)[C@H](CCCCN)NC(=O)[C@@H]1CCCN1C(=O)[C@@H](N)CCCN=C(N)N)[C@@H]1CCc2ccccc21)C(N)=O [listing 2 of 2 here] |  |  |  |  |  | 7.06
CSCC[C@H](NC(=O)[C@H](CC(C)C)NC(=O)CNC(=O)[C@@H](NC(=O)[C@H](Cc1ccccc1)NC(=O)[C@H](CCC(N)=O)NC(=O)[C@H](CCC(N)=O)NC(=O)[C@@H]1CCCN1C(=O)[C@H](CCCCN)NC(=O)[C@@H]1CCCN1C(=O)[C@@H](N)CCCN=C(N)N)[C@@H]1CCc2cc3ccccc3cc21)C(N)=O | 2.8 nM |  | 180 nM | 28 nM | 57 nM | 
CSCC[C@H](NC(=O)[C@H](CC(C)C)NC(=O)[C@@H]1CCCN1C(=O)[C@H](Cc1ccccc1)NC(=O)[C@H](Cc1ccccc1)NC(=O)[C@H](CCC(N)=O)NC(=O)[C@H](CCC(N)=O)NC(=O)[C@@H]1CCCN1C(=O)[C@H](CCCCN)NC(=O)[C@@H]1CCCN1C(=O)[C@@H](N)CCCN=C(N)N)C(N)=O |  |  |  |  |  | 6.97
CSCC[C@H](NC(=O)[C@H](CC(C)C)NC(=O)CNC(=O)[C@H](Cc1ccccc1)NC(=O)[C@@H](NC(=O)[C@H](CCC(N)=O)NC(=O)[C@H](CCC(N)=O)NC(=O)[C@@H]1CCCN1C(=O)[C@H](CCCCN)NC(=O)[C@@H]1CCCN1C(=O)[C@@H](N)CCCN=C(N)N)C1CCc2cc3ccccc3cc21)C(N)=O (some centres undefined) [listing 1 of 2 here] | 6.9 nM | 49 nM | 1600 nM | 48 nM | 120 nM | 
CSCC[C@H](NC(=O)[C@H](CC(C)C)NC(=O)CNC(=O)[C@H](Cc1ccccc1)NC(=O)[C@@H](NC(=O)[C@H](CCC(N)=O)NC(=O)[C@H](CCC(N)=O)NC(=O)[C@@H]1CCCN1C(=O)[C@H](CCCCN)NC(=O)[C@@H]1CCCN1C(=O)[C@@H](N)CCCN=C(N)N)C1CCc2cc3ccccc3cc21)C(N)=O (some centres undefined) [listing 2 of 2 here] |  |  |  |  |  | 7.3
CSCC[C@H](NC(=O)[C@H](CC(C)C)NC(=O)CNC(=O)[C@H](Cc1ccccc1)NC(=O)[C@@H](NC(=O)[C@H](CCC(N)=O)NC(=O)[C@H](CCC(N)=O)NC(=O)[C@@H]1CCCN1C(=O)[C@H](CCCCN)NC(=O)[C@@H]1CCCN1C(=O)[C@@H](N)CCCN=C(N)N)C1c2ccccc2-c2ccccc21)C(N)=O [listing 1 of 2 here] | 9.5 nM | 110 nM | 3100 nM | 1400 nM | 690 nM | 
CSCC[C@H](NC(=O)[C@H](CC(C)C)NC(=O)CNC(=O)[C@H](Cc1ccccc1)NC(=O)[C@@H](NC(=O)[C@H](CCC(N)=O)NC(=O)[C@H](CCC(N)=O)NC(=O)[C@@H]1CCCN1C(=O)[C@H](CCCCN)NC(=O)[C@@H]1CCCN1C(=O)[C@@H](N)CCCN=C(N)N)C1c2ccccc2-c2ccccc21)C(N)=O [listing 2 of 2 here] |  |  |  |  |  | 7.1
CSCC[C@H](NC(=O)[C@H](CC(C)C)NC(=O)CNC(=O)[C@H](Cc1ccccc1)NC(=O)/C(=C\c1ccccc1)NC(=O)[C@H](CCC(N)=O)NC(=O)[C@H](CCC(N)=O)NC(=O)[C@@H]1CCCN1C(=O)[C@H](CCCCN)NC(=O)[C@@H]1CCCN1C(=O)[C@@H](N)CCCN=C(N)N)C(N)=O |  |  |  |  |  | 7.15
CSCC[C@H](NC(=O)[C@H](CC(C)C)NC(=O)CNC(=O)[C@H](Cc1ccccc1)NC(=O)[C@@H](NC(=O)[C@H](CCC(N)=O)NC(=O)[C@H](CCC(N)=O)NC(=O)[C@@H]1CCCN1C(=O)[C@H](CCCCN)NC(=O)[C@@H]1CCCN1C(=O)[C@@H](N)CCCN=C(N)N)C1Cc2ccccc2C1)C(N)=O | 1300 nM |  | > 10000 nM | 2300 nM | 1700 nM | 
CSCC[C@H](NC(=O)[C@H](CC(C)C)NC(=O)CNC(=O)[C@@H](NC(=O)[C@H](Cc1ccccc1)NC(=O)[C@H](CCC(N)=O)NC(=O)[C@H](CCC(N)=O)NC(=O)[C@@H]1CCCN1C(=O)[C@H](CCCCN)NC(=O)[C@@H]1CCCN1C(=O)[C@@H](N)CCCN=C(N)N)C(c1ccccc1)c1ccccc1)C(N)=O [listing 1 of 2 here] | 15 nM | 260 nM |  |  |  | 
CSCC[C@H](NC(=O)[C@H](CC(C)C)NC(=O)CNC(=O)[C@@H](NC(=O)[C@H](Cc1ccccc1)NC(=O)[C@H](CCC(N)=O)NC(=O)[C@H](CCC(N)=O)NC(=O)[C@@H]1CCCN1C(=O)[C@H](CCCCN)NC(=O)[C@@H]1CCCN1C(=O)[C@@H](N)CCCN=C(N)N)C(c1ccccc1)c1ccccc1)C(N)=O [listing 2 of 2 here] |  |  |  |  |  | 6.9
CSCC[C@H](NC(=O)[C@H](CC(C)C)NC(=O)CNC(=O)[C@H](CCc1ccccc1)NC(=O)[C@H](Cc1ccccc1)NC(=O)[C@H](CCC(N)=O)NC(=O)[C@H](CCC(N)=O)NC(=O)[C@@H]1CCCN1C(=O)[C@H](CCCCN)NC(=O)[C@@H]1CCCN1C(=O)[C@@H](N)CCCN=C(N)N)C(N)=O | 2.8 nM | 74 nM | 1900 nM |  | 450 nM | 
CSCC[C@H](NC(=O)[C@H](CC(C)C)NC(=O)CNC(=O)[C@H](Cc1ccccc1)NC(=O)[C@H](CCc1ccccc1)NC(=O)[C@H](CCC(N)=O)NC(=O)[C@H](CCC(N)=O)NC(=O)[C@@H]1CCCN1C(=O)[C@H](CCCCN)NC(=O)[C@@H]1CCCN1C(=O)[C@@H](N)CCCN=C(N)N)C(N)=O [listing 1 of 2 here] | 5.8 nM | 19 nM | > 10000 nM |  | 1900 nM | 
CSCC[C@H](NC(=O)[C@H](CC(C)C)NC(=O)CNC(=O)[C@H](Cc1ccccc1)NC(=O)[C@H](CCc1ccccc1)NC(=O)[C@H](CCC(N)=O)NC(=O)[C@H](CCC(N)=O)NC(=O)[C@@H]1CCCN1C(=O)[C@H](CCCCN)NC(=O)[C@@H]1CCCN1C(=O)[C@@H](N)CCCN=C(N)N)C(N)=O [listing 2 of 2 here] |  |  |  |  |  | 7.25
CSCC[C@H](NC(=O)[C@H](CC(C)C)NC(=O)[C@@H]1CCCN1C(=O)[C@@H](NC(=O)[C@H](Cc1ccccc1)NC(=O)[C@H](CCC(N)=O)NC(=O)[C@H](CCC(N)=O)NC(=O)[C@@H]1CCCN1C(=O)[C@H](CCCCN)NC(=O)[C@@H]1CCCN1C(=O)[C@@H](N)CCCN=C(N)N)C(c1ccccc1)c1ccccc1)C(N)=O (H-RPKPQQF[Dip]PLM-NH2) | 20 nM | 260 nM | > 10000 nM | 2500 nM | 6000 nM | 
CSCC[C@H](NC(=O)[C@H](CC(C)C)NC(=O)[C@@H]1CCCN1C(=O)[C@@H](NC(=O)[C@H](Cc1ccccc1)NC(=O)[C@H](CCC(N)=O)NC(=O)[C@H](CCC(N)=O)NC(=O)[C@@H]1CCCN1C(=O)[C@H](CCCCN)NC(=O)[C@@H]1CCCN1C(=O)[C@@H](N)CCCN=C(N)N)C1c2ccccc2-c2ccccc21)C(N)=O (H-RPKPQQF[Gly(9-fluorenyl)]PLM-NH2) | 1.7 nM |  | 15000 nM | 3.3 nM | 1300 nM | 
CSCC[C@H](NC(=O)[C@H](CC(C)C)NC(=O)CNC(=O)[C@@H](NC(=O)[C@@H](NC(=O)[C@H](CCC(N)=O)NC(=O)[C@H](CCC(N)=O)NC(=O)[C@@H]1CCCN1C(=O)[C@H](CCCCN)NC(=O)[C@@H]1CCCN1C(=O)[C@@H](N)CCCN=C(N)N)C1CCc2ccccc21)C1c2ccccc2-c2ccccc21)C(N)=O (some centres undefined) (H-RPKPQQ[X1][Gly(9-fluorenyl)]GLM-NH2) | 3.4 nM | 7.9 nM | 450 nM | 29 nM | 110 nM | 
